From PubChem BioAssay AID540324 (Johns Hopkins Ion Channel Center, 2011)
Calls of active or inactive are those of the source.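 Rule for the calls: active = maximum inhibition above 30% at any tested concentration, with a dose response curve fitted; inactive = no inhibition at any dose or no dose response curve.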

Assay: parental HEK293 potassium flux blockers – cell-based, FluxOR thallium flux, concentration-response, set 2, counter-screen for KCNK9 inhibitor project, SAR follow-up (AID 540324)
Procedure, shortened: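 System – parental HEK293 cells lacking KCNK9 expression · Reagent – K+/Tl+ sulfate stimulus, 5x stock · Dosing – Ten-concentration dilution series per compound · Times – dye loading 90 min at room temperature in dark, compound exposure 20 min · Detection – fluorescence of thallium-sensitive FluxOR dye · Repeats – at least two replicates per compound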

Row | SMILES | outcome
1 | CCOc1ccccc1NC(=O)c1cccc(NC(=O)c2cccc(C(F)(F)F)c2)c1 | inactive
2 | CCOc1ccccc1NC(=O)c1cccc(NC(=O)c2ccc(Cl)cc2)c1 | inactive
3 | Cc1ccccc1C(=O)Nc1cccc(NC(=O)c2ccccc2)c1 | inactive
4 | CC(C1CC2CCC1C2)n1c(-c2ccccc2Cl)n[nH]c1=S (stereo unspecified) | inactive
5 | Cc1ccc(C(=O)Nc2cccc(NC(=O)c3ccccc3)c2)cc1 | inactive
6 | O=C(Nc1cccc(NC(=O)c2ccc(Cl)cc2)c1)c1ccccc1 | inactive
7 | Cc1cccc(C(=O)Nc2cccc(NC(=O)c3ccccc3Cl)c2)c1 | inactive
8 | Cc1cccc(C(=O)Nc2cccc(NC(=O)c3ccc(C(C)(C)C)cc3)c2)c1 | inactive
9 | Cc1cccc(C(=O)Nc2ccccc2NC(=O)c2ccccc2)c1 | inactive
10 | Cc1cccc(C(=O)Nc2cccc(NC(=O)c3ccc(N(C)C)cc3)c2)c1 | inactive
11 | O=C(Nc1cccc(NC(=O)c2ccccn2)c1)c1ccccc1 | inactive
12 | O=C(Nc1cccc(NC(=O)c2ccccc2C(F)(F)F)c1)c1ccccc1 | inactive
13 | CC(C)(C)c1ccc(C(=O)Nc2cccc(NC(=O)c3ccccc3)c2)cc1 | inactive
14 | O=C(Nc1cccc(NC(=O)c2cccs2)c1)c1ccccc1 | inactive
15 | O=C(Nc1cccc(NC(=O)c2ccccc2Cl)c1)c1ccccc1 | inactive
16 | CCOc1ccccc1NC(=O)c1cccc(NC(=O)C2CCCO2)c1 (stereo unspecified) | inactive
17 | CCOc1ccccc1C(=O)Nc1cccc(NC(=O)c2ccccc2OC)c1 | inactive
18 | CCOc1ccccc1NC(=O)c1cccc(NC(=O)C2CCOC2)c1 (stereo unspecified) | inactive

Row | SMILES | outcome
19 | CC(C1CC2CCC1C2)n1c(-c2ccsc2)n[nH]c1=S (stereo unspecified) | inactive
20 | Cc1ccccc1-c1n[nH]c(=S)n1C(C)C1CC2CCC1C2 (stereo unspecified) | inactive
21 | CCOc1ccccc1NC(=O)c1cccc(NC(=O)C2CCCCC2)c1 | inactive
22 | COc1ccccc1-c1n[nH]c(=S)n1C(C)C1CC2CCC1C2 (stereo unspecified) | inactive
23 | COc1ccccc1C(=O)Nc1cccc(NC(=O)c2ccccc2OC(F)(F)F)c1 | inactive
24 | CCOc1ccccc1NC(=O)c1cccc(NC(=O)c2ccccc2OC)c1 | inactive
25 | Cc1cccc(C(=O)Nc2cccc(NC(=O)c3ccccc3OC(F)(F)F)c2)c1 | inactive
26 | CCOc1ccccc1NC(=O)c1cccc(NC(=O)C2CCCC2)c1 | inactive
27 | O=C(Nc1cccc(NC(=O)c2cccc(F)c2)c1)c1ccccc1 | inactive
28 | CCOc1ccccc1NC(=O)c1cccc(NC(=O)CC2CCCC2)c1 | inactive
29 | CCOc1ccccc1NC(=O)c1cccc(NC(=O)c2ccccc2C)c1 | inactive
30 | COc1ccccc1NC(=O)c1cccc(NC(=O)C2CCCC2)c1 | inactive
31 | CC(C1CC2CCC1C2)n1c(-c2cccc(Cl)c2)n[nH]c1=S (stereo unspecified) | inactive
32 | CC(c1ccco1)n1c(-c2ccoc2)n[nH]c1=S (stereo unspecified) | inactive
33 | CCOc1ccccc1NC(=O)c1cccc(NC(=O)c2ccc(OC)cc2)c1 | inactive
34 | CCOc1ccccc1NC(=O)c1cccc(NC(=O)c2ccccc2C(F)(F)F)c1 | inactive
35 | COc1ccccc1NC(=O)c1cccc(NC(=O)c2ccccc2C(F)(F)F)c1 | inactive
36 | COc1cccc(C(=O)Nc2cccc(NC(=O)c3cccc(C)c3)c2)c1 | inactive
